Experimental data reported in ChEMBL document CHEMBL1240327, “Small molecules enhance autophagy and reduce toxicity in Huntington's disease models” (Nat Chem Biol, 2007).
Active and inactive are the calls of the source.

Legend:
Saccharomyces cerevisiae [1] = test: Inhibition of 25 nM rapamycin-mediated cytostatic effect in yeast BY4742 at sub-lethal concentration after 48 to 96 hrs; type: functional, organism-based
Saccharomyces cerevisiae [2] = test: Inhibition of 50 nM rapamycin-mediated cytostatic effect in yeast BY4742 after 48 to 96 hrs; type: functional, organism-based
Saccharomyces cerevisiae [3] = test: Inhibition of rapamycin-mediated cytostatic effect in yeast RM11-1a after 48 to 96 hrs; type: functional
Saccharomyces bayanus [4] = test: Inhibition of rapamycin-mediated cytostatic effect in Saccharomyces bayanus after 48 to 96 hrs; type: functional
Saccharomyces mikatae [5] = test: Inhibition of rapamycin-mediated cytostatic effect in Saccharomyces mikatae after 48 to 96 hrs; type: functional
Saccharomyces paradoxus [6] = test: Inhibition of rapamycin-mediated cytostatic effect in Saccharomyces paradoxus after 48 to 96 hrs; type: functional
PC-12 [7] = test: Enhancement of autophagy in rat PC12 cells assessed as decrease in alpha-synuclein A53T mutant level at 43 uM by immunoblotting; type: functional, cell-based
Procedure, shortened: (§1)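 Stable PC12 line with doxycycline-inducible HA-tagged A53T α-synuclein; induced with 1 μg/ml doxycycline for 48 h, then doxycycline removed. Compounds added during the 24 h switch-off period, from 5 mg ml⁻¹ DMSO stock diluted 1:20000, 1:4000 or 1:400. HA immunoblot, densitometry relative to actin; control set to 100 %; three independent experiments, factorial ANOVA.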

[8] = Cytotoxicity against african green monkey COS7 cells at 43 uM after 24 hrs by FACS analysis; type: cell-based; conditions: chlorocebus aethiops, cos-7, 24 h
[9] = biological target: Huntingtin (Homo sapiens) (UniProt P42858); test: Inhibition of EGFP-tagged huntingtin aggregation expressed in african green monkey COS7 cells at 43 uM after 48 hrs by […]; type: cell-based; conditions: COS-7
[10] = biological target: Huntingtin (Homo sapiens) (UniProt P42858); test: Inhibition of EGFP-tagged huntingtin expressed in african green monkey COS7 cells assessed as protection against protein-induced cell death at 43 uM after 48 hrs […]; type: cell-based; conditions: COS-7
Procedure, shortened: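 COS-7 cells transfected 4 h with EGFP-tagged huntingtin exon 1 (74 polyQ), then treated for 48 h. About 200 EGFP-positive cells were scored by fluorescence microscopy for aggregates; DAPI-stained nuclei with apoptotic morphology were counted as dead. Triplicate, scorer blinded. Results given as odds ratios vs DMSO (set to 1) with 95 % CI by logistic regression.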

[11] = biological target: Huntingtin (Mus musculus) (UniProt P42859); test: Inhibition of EGFP-tagged huntingtin aggregation in MEF harboring Atg5 gene at 47 uM after 48 hrs by Western blot analysis
Huntingtin (Mus musculus), sequence (P42859 whole entry): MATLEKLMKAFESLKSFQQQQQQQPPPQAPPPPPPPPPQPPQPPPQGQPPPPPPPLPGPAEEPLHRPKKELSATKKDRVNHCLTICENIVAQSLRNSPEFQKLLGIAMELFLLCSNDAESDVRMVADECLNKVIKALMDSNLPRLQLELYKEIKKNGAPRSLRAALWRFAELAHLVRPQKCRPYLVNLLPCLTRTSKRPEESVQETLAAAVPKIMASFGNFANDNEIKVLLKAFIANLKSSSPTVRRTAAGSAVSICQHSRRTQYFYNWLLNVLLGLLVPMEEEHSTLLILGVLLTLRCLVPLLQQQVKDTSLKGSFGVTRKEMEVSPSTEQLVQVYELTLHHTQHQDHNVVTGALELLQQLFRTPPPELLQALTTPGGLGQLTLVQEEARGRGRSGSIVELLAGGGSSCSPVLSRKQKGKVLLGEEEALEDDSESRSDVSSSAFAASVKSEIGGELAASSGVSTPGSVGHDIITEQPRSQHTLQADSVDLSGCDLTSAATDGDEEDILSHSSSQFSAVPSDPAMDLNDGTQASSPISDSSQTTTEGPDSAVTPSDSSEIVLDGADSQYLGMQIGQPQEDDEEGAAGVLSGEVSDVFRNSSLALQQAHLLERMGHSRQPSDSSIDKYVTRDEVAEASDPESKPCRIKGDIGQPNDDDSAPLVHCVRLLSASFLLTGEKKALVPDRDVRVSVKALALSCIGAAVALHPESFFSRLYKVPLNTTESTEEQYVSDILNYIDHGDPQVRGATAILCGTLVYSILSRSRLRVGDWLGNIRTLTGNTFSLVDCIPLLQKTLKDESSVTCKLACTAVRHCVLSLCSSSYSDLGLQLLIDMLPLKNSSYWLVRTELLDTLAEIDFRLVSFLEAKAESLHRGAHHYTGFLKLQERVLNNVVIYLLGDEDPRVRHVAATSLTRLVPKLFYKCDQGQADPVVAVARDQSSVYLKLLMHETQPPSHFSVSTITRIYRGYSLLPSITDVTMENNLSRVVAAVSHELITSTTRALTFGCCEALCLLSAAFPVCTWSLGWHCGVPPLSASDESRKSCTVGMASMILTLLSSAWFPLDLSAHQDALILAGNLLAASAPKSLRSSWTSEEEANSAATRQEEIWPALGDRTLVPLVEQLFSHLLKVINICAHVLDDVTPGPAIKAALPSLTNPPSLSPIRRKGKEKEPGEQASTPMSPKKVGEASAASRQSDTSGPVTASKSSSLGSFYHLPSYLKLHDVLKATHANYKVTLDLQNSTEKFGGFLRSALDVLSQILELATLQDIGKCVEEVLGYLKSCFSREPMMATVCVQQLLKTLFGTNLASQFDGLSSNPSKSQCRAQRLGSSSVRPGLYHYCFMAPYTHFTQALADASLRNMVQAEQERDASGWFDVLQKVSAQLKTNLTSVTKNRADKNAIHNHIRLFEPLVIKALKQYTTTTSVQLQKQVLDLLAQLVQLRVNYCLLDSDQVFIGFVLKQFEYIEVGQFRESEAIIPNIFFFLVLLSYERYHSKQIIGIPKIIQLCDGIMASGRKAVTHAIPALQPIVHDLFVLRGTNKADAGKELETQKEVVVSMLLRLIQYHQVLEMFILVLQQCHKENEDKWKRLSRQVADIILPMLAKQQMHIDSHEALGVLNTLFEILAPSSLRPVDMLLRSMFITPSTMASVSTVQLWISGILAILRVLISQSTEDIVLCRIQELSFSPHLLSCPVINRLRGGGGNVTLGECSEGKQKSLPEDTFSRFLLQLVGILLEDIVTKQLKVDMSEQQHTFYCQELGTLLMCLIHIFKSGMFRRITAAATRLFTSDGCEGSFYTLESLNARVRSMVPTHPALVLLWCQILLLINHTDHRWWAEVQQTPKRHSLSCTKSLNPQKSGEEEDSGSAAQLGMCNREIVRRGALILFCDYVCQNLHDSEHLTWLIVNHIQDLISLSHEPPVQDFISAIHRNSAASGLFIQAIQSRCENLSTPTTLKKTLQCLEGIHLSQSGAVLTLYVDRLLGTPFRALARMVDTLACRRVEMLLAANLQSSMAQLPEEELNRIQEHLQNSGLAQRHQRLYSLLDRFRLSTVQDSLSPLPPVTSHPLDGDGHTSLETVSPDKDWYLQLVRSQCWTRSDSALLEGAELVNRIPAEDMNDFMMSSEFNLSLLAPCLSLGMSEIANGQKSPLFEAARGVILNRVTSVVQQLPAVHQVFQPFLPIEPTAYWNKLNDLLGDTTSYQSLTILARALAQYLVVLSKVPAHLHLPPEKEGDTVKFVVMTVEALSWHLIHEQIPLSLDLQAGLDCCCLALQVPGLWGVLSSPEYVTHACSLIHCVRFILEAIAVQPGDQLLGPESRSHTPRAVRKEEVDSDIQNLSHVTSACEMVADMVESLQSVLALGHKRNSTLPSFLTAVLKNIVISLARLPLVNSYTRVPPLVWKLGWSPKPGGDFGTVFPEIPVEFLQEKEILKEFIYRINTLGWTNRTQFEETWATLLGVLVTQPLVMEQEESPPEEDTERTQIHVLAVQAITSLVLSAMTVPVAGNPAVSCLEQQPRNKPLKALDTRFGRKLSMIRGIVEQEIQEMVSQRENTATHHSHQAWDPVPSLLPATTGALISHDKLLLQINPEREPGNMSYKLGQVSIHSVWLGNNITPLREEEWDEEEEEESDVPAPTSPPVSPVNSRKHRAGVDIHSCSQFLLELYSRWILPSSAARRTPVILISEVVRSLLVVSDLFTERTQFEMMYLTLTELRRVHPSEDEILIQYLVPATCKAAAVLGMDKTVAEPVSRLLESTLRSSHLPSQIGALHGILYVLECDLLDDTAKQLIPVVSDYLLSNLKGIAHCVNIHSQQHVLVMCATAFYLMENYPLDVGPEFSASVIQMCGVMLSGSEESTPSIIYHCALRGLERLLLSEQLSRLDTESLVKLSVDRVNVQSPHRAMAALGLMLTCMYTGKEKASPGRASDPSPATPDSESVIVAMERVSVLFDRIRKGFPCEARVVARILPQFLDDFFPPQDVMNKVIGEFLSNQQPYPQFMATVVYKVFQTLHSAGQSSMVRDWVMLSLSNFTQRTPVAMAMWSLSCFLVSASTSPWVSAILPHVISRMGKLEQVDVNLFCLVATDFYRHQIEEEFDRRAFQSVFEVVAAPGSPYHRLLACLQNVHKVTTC

[12] = biological target: Huntingtin (Mus musculus) (UniProt P42859); test: Inhibition of EGFP-tagged huntingtin aggregation in MEF harboring Atg5 gene at 43 uM after 48 hrs by Western blot analysis
[13] = biological target: Huntingtin (Mus musculus) (UniProt P42859); test: Inhibition of EGFP-tagged huntingtin aggregation in Atg5-deficient MEF at 47 uM after 48 hrs by Western blot analysis
[14] = biological target: Huntingtin (Mus musculus) (UniProt P42859); test: Inhibition of EGFP-tagged huntingtin aggregation in Atg5-deficient MEF at 43 uM after 48 hrs by […]
HeLa [15] = test: Induction of autophagy in human HeLa cells harboring MAP1LC3 gene at 43 uM after 24 hrs by DAPI staining-based fluorescence microscopy; type: functional, cell-based
Procedure, shortened: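 Stable EGFP-LC3 HeLa cells treated 24 h. EGFP-positive autophagic vesicles were imaged by confocal microscopy with DAPI nuclear counterstain.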

HeLa [16] = test: Increase in MAP1LC3 level in bafilomycin A1-treated human HeLa cells at 43 uM treated fro 24 hrs before bafilomycin A1 challenge by immunoblotting analysis; type: functional, cell-based
Procedure, shortened: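 HeLa cells stably expressing EGFP-LC3 were pretreated with compound for 24 h, then given 200 nM bafilomycin A1 for 4 h. EGFP-LC3-II was measured by anti-EGFP immunoblot with densitometry relative to actin, from three independent experiments.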

Drosophila melanogaster [17] = test: Neuroprotective activity in Drosophila melanogaster Huntington's disease model harboring huntington protein mutant assessed as protection against neurodegeneration at 200 uM; type: functional, organism-based
Drosophila melanogaster [18] = test: Toxicity against Drosophila melanogaster Huntington's disease model at 200 uM; type: organism-based; conditions: in vivo
[19] = biological target: Serine/threonine-protein kinase mTOR (Homo sapiens) (UniProt P42345); test: Inhibition of mTOR phosphorylation expressed in african green monkey COS7 cells at 43 uM by Western blot analysis; type: cell-based; conditions: COS-7
COS-7 [20] = test: Effect on ATg6 level in african green monkey COS7 cells at 43 uM after 24 hrs by immunoblotting; type: functional, cell-based; conditions: Chlorocebus aethiops
COS-7 [21] = test: Effect on ATg5 level in african green monkey COS7 cells at 43 uM after 24 hrs by immunoblotting; type: functional, cell-based; conditions: Chlorocebus aethiops
COS-7 [22] = test: Effect on ATg7 level in african green monkey COS7 cells at 43 uM after 24 hrs by immunoblotting; type: functional, cell-based; conditions: Chlorocebus aethiops
COS-7 [23] = test: Effect on ATg12 level in african green monkey COS7 cells at 43 uM after 24 hrs by immunoblotting; type: functional, cell-based; conditions: Chlorocebus aethiops
COS-7 [24] = test: Increase in conjugated Atg12-Atg5 level in african green monkey COS7 cells at 43 uM after 24 hrs by immunoblotting; type: functional, cell-based; conditions: Chlorocebus aethiops
HeLa [25] = test: Inhibition of proteasome activity in human HeLa cells assessed as induction of ubiquitinG76V-EGFP reporter level at 43 uM after 24 hrs by immunoblotting
PC-12 [26] = test: Enhancement of rapamycin-induced clearance of alpha-synuclein A53T mutant protein in rat PC12 cells at 43 uM after 8 hrs by immunoblotting; type: functional, cell-based
Procedure, shortened: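 Inducible PC12 A53T α-synuclein line (1 μg/ml doxycycline, 48 h, then switched off). Compound given alone or with 0.2 μM rapamycin over an 8 h switch-off period. Read-out is anti-HA immunoblot with densitometry relative to actin, n=3, control as 100 %.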

[27] = biological target: Huntingtin (Homo sapiens) (UniProt P42858); test: Inhibition of EGFP-tagged huntingtin aggregation expressed in african green monkey COS7 cells at 43 uM after 24 hrs by […] in presence of 0.2 uM rapamycin; type: cell-based; conditions: COS-7
Saccharomyces cerevisiae [28] = test: Enhancement of 20 nM rapamycin-mediated cytostatic effect in yeast BY4742 after 48 to 96 hrs; type: functional, organism-based
Saccharomyces cerevisiae [29] = test: Enhancement of rapamycin-mediated cytostatic effect in yeast RM11-1a after 48 to 96 hrs; type: functional
Saccharomyces bayanus [30] = test: Enhancement of rapamycin-mediated cytostatic effect in Saccharomyces bayanus after 48 to 96 hrs; type: functional
Saccharomyces mikatae [31] = test: Enhancement of rapamycin-mediated cytostatic effect in Saccharomyces mikatae after 48 to 96 hrs; type: functional
Saccharomyces paradoxus [32] = test: Enhancement of rapamycin-mediated cytostatic effect in Saccharomyces paradoxus after 48 to 96 hrs; type: functional
PC-12 [33] = test: Enhancement of autophagy in rat PC12 cells assessed as decrease in alpha-synuclein A53T mutant level at 5 mg/ml by densitometry; type: functional, cell-based; procedure, shortened: as §1
PC-12 [34] = test: Enhancement of autophagy in rat PC12 cells assessed as decrease in alpha-synuclein A53T mutant level at 47 uM by immunoblotting; type: functional, cell-based; procedure, shortened: as §1

COc1ccc(C[C@H]2NC[C@H](O)[C@H]2OC(C)=O)cc1
inactive: inhibition (Saccharomyces cerevisiae [1])

O=C1C(Nc2ccccc2)=CC(=O)c2ncccc21
10.4 µM: EC50 (Saccharomyces cerevisiae [2])
active: inhibition (Saccharomyces cerevisiae [3]) | inhibition (Saccharomyces bayanus [4]) | inhibition (Saccharomyces mikatae [5]) | inhibition (Saccharomyces paradoxus [6])

C/C(=C/C(=O)c1ccc(Cl)cc1)Nc1cccc(O)c1
inactive: inhibition [11] | inhibition [13] | inhibition [19] | Activity (COS-7 [20]) | Activity (COS-7 [21]) | Activity (COS-7 [22]) | Activity (COS-7 [23]) | Activity (COS-7 [24]) | inhibition (HeLa [25])
active: Activity (PC-12 [7]) | inhibition [9] | inhibition [10] | inhibition [12] | inhibition [14] | Activity (HeLa [15]) | Activity (HeLa [16]) | Activity (Drosophila melanogaster [17]) | Activity (PC-12 [26]) | inhibition [27] | Activity (Saccharomyces cerevisiae [29]) | Activity (Saccharomyces bayanus [30]) | Activity (Saccharomyces mikatae [31]) | Activity (Saccharomyces paradoxus [32]) | Activity (PC-12 [33]) | Activity (PC-12 [34])
Non-toxic: Activity [8] | Activity (Drosophila melanogaster [18])
17.4 µM: EC50 (Saccharomyces cerevisiae [28])
